# zVAD death inh: L929 zVAD cell death inhibition | L929 zVAD necroptosis rescue, ATP luminescence, 24 h; with zVAD 60 µM | viability rescue, % at 10 µM | 220,000 compounds, 0.38% hits;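 active = activation, scaled between plate controls, above about 75%, limit read from the data; inactive = activation under that limit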;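 also: 0% = zVAD with DMSO and 100% = DMSO alone without zVAD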
# PfM18AAP inh-1: PfM18AAP enzyme inhibition; recombinant PfM18AAP, H-Glu-NHMec fluorogenic cleavage; inhibition, % at 7.35 µM; 290,000 compounds, 1.2% hits; AID 1822;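 active = inhibition above the campaign mean inhibition over all tested compounds plus 3 SD, cut at about 28% in these data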;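 also: 0% = plate median of test compound wells and 100% = 2 mM ZnCl2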
# Lipid droplet: hepatic lipid droplet formation modulation; AML12 mouse hepatocytes, oleate lipid droplets, BODIPY imaging; inhibition, % at 6.5 µM; 240,000 compounds, 0.4% hits; AID 1656;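 active = lipid droplet intensity inhibited by at least 50%, with more than 500 cells counted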
#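 Material: mouse AML12 hepatocyte cell line, fixed after treatment; Timing: compound with oleate, overnight; Technique: high-content imaging of BODIPY-stained droplets and DAPI nuclei; Probe or stimulus: oleate, 100 µM final; Dosing: compound at 6.5 µM only.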
# RBBP9 inh: blocks human serine hydrolase RBBP9. recombinant RBBP9, FP-Rh probe fluorescence polarization. AID 1515. 220,000 compounds, 0.2% hits. O75884. inhibition, % at 7.94 µM;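 active = inhibition above the campaign mean of all tested compounds plus 3 SD, cut at about 14% in these data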;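 also: plate controls were DMSO wells with RBBP9 for no effect and wells lacking RBBP9 protein for full effect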
# Target sequence (O75884 whole entry, looked up): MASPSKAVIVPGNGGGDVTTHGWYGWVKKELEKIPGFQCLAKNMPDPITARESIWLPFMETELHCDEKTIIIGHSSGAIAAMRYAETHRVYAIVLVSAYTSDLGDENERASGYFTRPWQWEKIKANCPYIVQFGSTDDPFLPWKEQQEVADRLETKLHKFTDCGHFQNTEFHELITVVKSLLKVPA
#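 Test system: recombinant human RBBP9. Quantity: 2.5 µM RBBP9 dispensing solution, before mixing. Detection: FP readout at 525/598 nm. Reagent: Serine-hydrolase probe FP-Rh, 375 nM pre-mixing. Measure: % inhibition. Control set: DMSO-treated enzyme wells and wells lacking RBBP9. Buffer or medium: Tris-NaCl-Pluronic buffer, pH 8.0. Times: preincubation 30 min plus labeling 45 min at 25 °C.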
# Tb hexokinase: T. brucei hexokinase 1 inhibition. recombinant TbHK1, G6PDH-coupled NADH A340. 220,000 compounds, 0.11% hits. AID 1430. inhibition, % at 10 µM;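 active = inhibition of 50% or more in the single-dose primary screen; inactive = inhibition below 50%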
# TNF death inh: inhibitors of TNF-alpha induced necroptosis in Jurkat FADD-/- cells | Jurkat FADD-/- TNF necroptosis rescue, ATP luminescence, 24 h; 0 = TNF only, 100 = no-TNF cells | activation (protection from cell death), % at 10 µM | 220,000 compounds, 0.068% hits | AID 463075;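 active = activation, meaning protection from cell death, of at least 50% relative to plate controls; inactive = activation below 50%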;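 also: necroptosis triggered by 40 ng/mL TNF-alpha added together with compound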
# PfM18AAP inh-2: PfM18AAP inhibition, confirmation. 2,400 compounds, 28% hits. shares compounds with PfM18AAP inh-1. inhibition, % at 7.35 µM. recombinant PfM18AAP, H-Glu-NHMec fluorogenic cleavage. AID 2170;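 active = mean inhibition over replicate wells above the hit cutoff set for the earlier primary screen, cut at about 29% in these data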;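 also: 0% = median of test compound wells and 100% = 2 mM ZnCl2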
# CTSL1 confirm: Cathepsin L (human) inhibition, confirmation | shares compounds with PfM18AAP inh-1 | purified cathepsin L1, Z-Leu-Arg-MCA fluorescence | inhibition, % at 5.96 µM | 2,400 tested, under 10 active | AID 2178;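 active = average inhibition across replicates above the hit cutoff set in the earlier primary screen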;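 also: 0% = median of test compound wells and 100% = Z-Phe-Ala-diazomethylketone 1 µM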
# Target sequence (P07711 whole entry, looked up): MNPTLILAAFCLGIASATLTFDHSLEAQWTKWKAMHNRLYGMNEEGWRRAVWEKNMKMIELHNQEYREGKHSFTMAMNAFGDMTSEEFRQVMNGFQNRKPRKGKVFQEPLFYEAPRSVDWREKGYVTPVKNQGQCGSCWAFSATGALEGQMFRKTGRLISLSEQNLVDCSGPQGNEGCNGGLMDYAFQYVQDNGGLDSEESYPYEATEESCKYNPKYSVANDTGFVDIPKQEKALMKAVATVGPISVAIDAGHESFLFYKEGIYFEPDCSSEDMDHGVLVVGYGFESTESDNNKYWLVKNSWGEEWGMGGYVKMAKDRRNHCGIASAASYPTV
# * hit, by the source's call; · = no result given. Rows were chosen to be rich in hits. Some 2% of all compounds tested hit in one or more screens of this group.
SMILES,zVAD death inh,PfM18AAP inh-1,Lipid droplet,RBBP9 inh,Tb hexokinase,TNF death inh,PfM18AAP inh-2,CTSL1 confirm
CC(C)(C)c1ccc(/C=N/NC(=S)Nc2cccnc2)cc1,0,12,5,-6,-7,-1,·,·
CC(C)Oc1ccc(-c2nn(-c3ccccc3)cc2/C=c2\sc3ncnn3c2=O)cc1,0,58*,10,-1,-20,-1,-17,3
Cc1cc2c(C)nc(N/N=C/c3ccc(F)cc3)nc2o1,5,46*,-8,-6,-37,19,-49,0
S=C(NCCNC(=S)Nc1ccccc1)Nc1ccccc1,·,6,0,·,·,·,·,·
COc1cc(NC(=O)Nn2cnnc2)cc(OC)c1OC,·,69*,-11,·,·,·,54*,-2
Cc1ccc(Cl)cc1NC(=S)Nn1cnnc1,·,77*,-7,·,·,·,63*,0
CCNC(=S)NNc1nc(N2CCOCC2)nc(N2CCOCC2)n1,-1,47*,-4,-7,6,0,30*,-1
COC(=O)/C=C/c1ccc(OC(=O)OC)c(OC(=O)OC)c1,13,75*,-4,7,-13,1,34*,-1
COc1ccc(Nc2nc(Nc3ccc(OC)cc3OC)nc(N3CCN(C)CC3)n2)c(OC)c1,·,-2,-4,-5,-3,4,·,·
Cc1noc(C)c1C(=O)NNc1cc(Cl)ccc1Cl,-1,36*,-5,-7,-3,2,9,-3
CCCCCNC(=O)c1c[nH]c2ccc(S(=O)(=O)N3CCC4(CC3)OCCO4)cc2c1=O,·,-4,-29,-1,-5,5,·,·
CCN1/C(=C2\C(=O)N(C)C(=S)N2C)C=Cc2cc(C)ccc21,0,34*,-35,-8,-11,-7,-13,5
CCOC(=O)NC1c2ccccc2Oc2ccccc21,0,-12,7,2,-8,1,·,·
NC(=O)c1[nH]cnc1N,·,1,-8,·,·,·,·,·
Cc1ccc(N2C(N)=C(C#N)C(c3ccsc3)C3=C2CC(C)(C)CC3=O)cc1 (stereo unspecified),0,4,·,-5,1,1,·,·
Cc1ccc(C)c(OCC(O)CNC2CCCC2)c1 (stereo unspecified),·,-2,-8,·,·,·,·,·
O=C(O)c1ccc(O)c(N2C(=O)Nc3ccccc3N2O)c1,1,50*,-8,-1,26,1,12,0
N#C/C(=C\c1ccccc1[N+](=O)[O-])C(=O)NC1CCCCC1,1,-1,-4,-2,-1,-5,·,·
Oc1ccc(-c2nc(-c3ccc(O)c(O)c3)cs2)cc1,53,59*,·,14,-15,-15,71*,-13
COC(=O)/C=C1\SC(N2CCOCC2)=C(c2ccc(OC)cc2)C1=O,0,47*,0,-10,-30,1,32*,-1
Cc1ccc2c(c1)N(CC(=O)NCc1cccnc1)C(=O)CO2,0,81*,4,-9,-1,2,-57,1
CC[n+]1c(/C=C/C=C/N(C(C)=O)c2ccccc2)sc2cc(OC)ccc21,-1,43*,-107,-27,5,-7,-36,1
COCc1cc(C)nc(SCC(=O)c2ccc(O)c(O)c2)c1C#N,42,62*,12,-11,-16,-4,39*,-2
COc1cccc(Oc2ncnc(N)c2[N+](=O)[O-])c1,·,-17,·,·,·,·,·,·
CCN(CC)c1ccc(/C=N/Nc2nc3ccccc3[nH]2)cc1,50,14,-89,-6,-9,8,·,·
SMILES,zVAD death inh,PfM18AAP inh-1,Lipid droplet,RBBP9 inh,Tb hexokinase,TNF death inh,PfM18AAP inh-2,CTSL1 confirm
Cc1n[nH]c(=S)n(NC(=O)/C=C/C(=O)Nn2c(=S)[nH]nc(C)c2=O)c1=O,0,35*,10,2,-15,0,-11,8
COc1ccc(NC(=O)Nn2cnnc2)cc1OC,·,55*,-4,·,·,·,44*,-1
CC[n+]1c(C=C2C=C(C)OC(C)=C2)sc2ccccc21,0,3,2,-3,4,-10,·,·
Cc1ccc(C(=O)NC2CC3CCCC(C2)N3C(=O)NC2CCCCC2)cc1 (stereo unspecified),0,-5,-4,-5,-3,-2,·,·
N#C/C(=C/c1ccc(O)c(O)c1)C(=O)NCc1ccc(Cl)cc1,·,38*,2,·,·,·,5,0
CCc1ccccc1NC(=O)NNC(=O)c1ccc2ccccc2c1O,·,39*,-2,·,·,·,3,-1
Cc1ccc(C)c(OCCNc2ncccc2[N+](=O)[O-])c1,·,-10,-2,·,·,·,·,·
Cc1cccc(NC(=O)CN2CCc3cc4c(cc3C2)OCCCO4)c1,·,20,-26,·,·,·,·,·
CC1CCN(C(=O)Cn2c3ccccc3c3nc4n(c(=O)c32)CCS4)CC1,·,-9,1,·,·,·,·,·
COc1cccc(/C=N/Nc2ncnc(Cl)c2N)c1O,0,27,27,-4,35,-9,·,·
CCOC(=O)c1cnc(SSc2ncc(C(=O)OCC)c(N)n2)nc1N,·,64*,1,·,·,·,44*,2
Cc1ccc(C)c(-c2nnc(NC(=O)Cc3ccccc3)o2)c1,·,8,-6,·,·,·,·,·
COc1cc(C2C(C#N)=C(N)OC3=C2C(=O)CCC3)c([N+](=O)[O-])cc1OC (stereo unspecified),0,40*,·,-4,-3,-1,-20,2
COc1ccc(N2CC(NC(=O)NCC(C)C)CC2=O)cc1 (stereo unspecified),0,-1,-29,-6,-1,1,·,·
COc1ccc(CN2C(=O)c3cccnc3C2=O)cc1S(=O)(=O)N(C)c1ccc(C)cc1,·,1,0,·,·,·,·,·
COc1ccc(-n2c(O)c(/C=N/Nc3nc(C)cc(C)n3)c3ccccc3c2=O)cc1OC,41,34*,5,4,3,-9,-7,0
O=C1/C(=C\c2cccc(O)c2O)SC(=S)N1Cc1ccccc1,·,58*,-1,·,·,·,20,-3
O=C1C(Nc2ccccc2)=C(N2CCCCC2)C(=O)c2ccccc21,1,1,·,7,-6,-14,·,·
CN(C)c1ccc(C(=S)NC2CCCCC2)cc1,38,33*,11,-3,-14,0,5,2
